Published values of several laboratories.
Each line is one published result; the experiments were not run side by side.
Target: Muscle, skeletal receptor tyrosine-protein kinase (MUSK, Homo sapiens, UniProt O15146)
One construct used (O15146 24-869): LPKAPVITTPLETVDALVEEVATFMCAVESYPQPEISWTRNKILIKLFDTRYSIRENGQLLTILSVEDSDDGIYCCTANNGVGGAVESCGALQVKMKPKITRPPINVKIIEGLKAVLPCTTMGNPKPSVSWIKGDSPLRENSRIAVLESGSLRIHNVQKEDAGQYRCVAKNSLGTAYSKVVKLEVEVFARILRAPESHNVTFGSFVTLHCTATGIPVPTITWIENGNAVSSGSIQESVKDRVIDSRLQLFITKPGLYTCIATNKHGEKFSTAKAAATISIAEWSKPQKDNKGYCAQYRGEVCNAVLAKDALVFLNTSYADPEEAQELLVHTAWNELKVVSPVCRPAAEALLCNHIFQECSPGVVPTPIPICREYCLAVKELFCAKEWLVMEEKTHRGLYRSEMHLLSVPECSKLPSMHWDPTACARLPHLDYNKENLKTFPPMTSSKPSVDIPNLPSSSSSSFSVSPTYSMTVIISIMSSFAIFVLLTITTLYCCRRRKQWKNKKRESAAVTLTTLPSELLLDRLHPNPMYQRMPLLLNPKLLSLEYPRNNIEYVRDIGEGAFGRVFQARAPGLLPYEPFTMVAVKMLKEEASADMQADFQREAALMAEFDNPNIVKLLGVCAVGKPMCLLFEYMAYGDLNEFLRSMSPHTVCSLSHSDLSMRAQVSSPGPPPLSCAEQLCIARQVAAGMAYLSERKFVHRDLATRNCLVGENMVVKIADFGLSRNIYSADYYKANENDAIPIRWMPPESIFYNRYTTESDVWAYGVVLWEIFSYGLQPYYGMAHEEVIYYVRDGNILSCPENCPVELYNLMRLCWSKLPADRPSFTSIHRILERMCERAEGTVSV

SMILES	observed	mode	method	tested at	quantity	value
CCCCC(=O)Nc1ccc(-c2ccc3ncn(CCC)c(=O)c3c2)cn1	binding		competition with immobilised ligand	0.5 µM	remaining binding	93%
CC(C)S(=O)(=O)c1ccc2nccc(Nc3ccc4sc(C5CCCC5)nc4c3)c2c1	enzyme activity	inhibitor		1 µM	activity vs control	101%
C=CC(=O)N1CCC([C@@H]2CCNc3c(C(N)=O)c(-c4ccc(Oc5ccccc5)cc4)nn32)CC1	enzyme activity	inhibitor		1 µM	inhibition	16%
C1=C/COCc2cc(ccc2OCCN2CCCC2)Nc2nccc(n2)-c2cccc(c2)COC/1	binding			0.1 µM	remaining binding	89%
Cc1ccc(NC(=O)c2ccnc(C(F)(F)F)c2)cc1-c1cc(OCCO)nc(N2CCOCC2)c1	binding		competition with immobilised ligand	1 µM	remaining binding	91%
CO[C@@H]1[C@H](N(C)C(=O)c2ccccc2)C[C@H]2O[C@]1(C)n1c3ccccc3c3c4c(c5c6ccccc6n2c5c31)C(=O)NC4	enzyme activity	inhibitor		1 µM	inhibition	0%
CN1CCN(C(=O)c2ccc(NC(=O)Nc3ccc(N(C)c4ccnc(Nc5ccc(CS(C)(=O)=O)cc5)n4)cc3)cc2)CC1	binding		competition with immobilised ligand	1 µM	remaining binding	11%
C#Cc1cc(-c2cc(Nc3nc(N[C@@H](C)c4ccc(F)cn4)ncc3Cl)n[nH]2)ccc1C=O	enzyme activity	inhibitor		0.2 µM	inhibition	100%
